Reference: publication PMC10879835 (Saudi Journal of Biological Sciences, 2024)
Each block holds one compound with its values, some of them ahead of it.

What was measured:
Anti-oxidant DPPH assay = settings: 30 mins, absorbance at 515 nm
Procedure, shortened: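 Lipid-nanoparticle and solution formulations of the test compound were made as 1 mg/ml stocks in methanol and diluted to 1–50 ug/ml. Ascorbic acid was the control. Each dilution was mixed 1:1 by volume with 200 μM DPPH. Absorbance at 515 nm was read after 30 min against a methanol blank. % inhibition was taken […], and IC50 came from regression of mean % inhibition on log concentration.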

α-amylase = assay: α-Amylase inhibitory assay; type: biochemical; settings: at 100 µg/mL
Procedure, shortened: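 DNS method. Test compound at 25, 50, 100 and 200 µg/ml, or acarbose at 100 µg/ml as reference, was preincubated 30 min with α-amylase diluted in 20 mM sodium phosphate buffer pH 6.9. 1% w/w starch was then added and the mix held 15 min at 37 ± 0.5 °C. The reaction was stopped with DNS reagent and heated 5 min in boiling water, then read at 540 nm. % inhibition was calculated against a no-sample control and a no-enzyme blank.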

α-glucosidase = assay: α-Glucosidase inhibitory assay; type: biochemical
Procedure, shortened: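 Test sample was preincubated 15 min at 37 °C with α-glucosidase solution (1 U/mL in 0.1 M potassium phosphate buffer, pH 6.8). 5 mM p-nitrophenyl-α-D-glucopyranoside solution was added, with a further 15 min incubation. The reaction was stopped with 0.2 M sodium carbonate and read at 405 nm. Acarbose was the positive control. % inhibition came from control and blank absorbances.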

[1] = Solubility of MG in solid lipids and surfactants; type: physicochemical; settings: in Labrafil M 2130 CS
Procedure, shortened: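 1 g of each solid lipid was held in a vial on a magnetic stirrer above its melting point. Test compound was added in increments until saturation, and the amount dissolved was recorded. Samples were filtered through a 0.45 membrane to remove undissolved solid.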

DPPH IC50 (Anti-oxidant DPPH assay): 23.33 µg/mL
Compound: O=C1O[C@H]([C@@H](O)CO)C(O)=C1O [AA, ascorbic acid]

α-amylase inhibitory effect (α-amylase): 78.01 ± 7.45% | α-glucosidase inhibition (α-glucosidase): 63.43 ± 4.02%
Compound: C[C@H]1O[C@H](O[C@H]2[C@H](O)[C@@H](O)[C@@H](O[C@H]3[C@H](O)[C@@H](O)C(O)O[C@@H]3CO)O[C@@H]2CO)[C@H](O)[C@@H](O)[C@@H]1N[C@H]1C=C(CO)[C@@H](O)[C@H](O)[C@H]1O (stereo partly shown) [Acarbose]

MG solubility in solid lipid [1]: 77.63 ± 5.78 mg/g
Compound: O=c1c2cc(O)c(O)cc2oc2cc(O)c([C@@H]3O[C@H](CO)[C@@H](O)[C@H](O)[C@H]3O)c(O)c12 [Mangiferin]
